Laboratory results taken from ChEMBL document CHEMBL4715918, “Syntheses and evaluation of acridone-naphthalimide derivatives for regulating oncogene PDGFR-β expression” (Bioorg Med Chem, 2021).

Legend:
MCF7 [1] = test: Induction apoptosis in human MCF7 cells assessed as viable cells at 1.25 uM incubated for 24 hrs by Annexin-FTTC/PI staining based flow cytometric analysis (reference value: 99.7%); type: functional; settings: read-out: Activity
MCF7 [2] = test: Induction apoptosis in human MCF7 cells assessed as early apoptotic cells at 2.5 uM incubated for 24 hrs by Annexin-FTTC/PI staining based flow cytometric analysis (reference value: 0.28%); type: functional
MCF7 [3] = test: Antitumour activity against human MCF7 cells xenografted in nude BALB/c mouse assessed as tumour growth inhibition at 5 mg/kg, ip administered for 34 days relative to control; type: functional; settings: 816 h, time 34 day, read-out: TGI
MCF7 [4] = test: Induction apoptosis in human MCF7 cells assessed as necrotic cells at 1.25 uM incubated for 24 hrs by Annexin-FTTC/PI staining based flow cytometric analysis (reference value: 0.11%); type: functional
MCF7 [5] = test: Induction apoptosis in human MCF7 cells assessed as viable cells at 2.5 uM incubated for 24 hrs by Annexin-FTTC/PI staining based flow cytometric analysis (reference value: 99.7%); type: functional; settings: read-out: Activity
MCF7 [6] = test: Cytotoxicity against human MCF7 cells assessed as reduction in cell viability after 48 hrs by xcCELLigence RTCA analysis; type: functional, cell-based; settings: MCF7, 48 h
How it was run: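 xCELLigence RTCA: MCF-7 cells were cultured on E-plates about 16 h, then treated with 0.625, 1.25, 2.5 μM compound or DMSO. Impedance was monitored for 90 h.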

[7] = Binding affinity to 5'-FAM-GCGTCCACCCTCCCTGCCCCGCCGCCCCCCCTTCTCCCAGC-TAMRA-3' i-motif DNA (unknown origin) assessed as unfolding i-motif structure by measuring reduction in I585/I518 ratio by FRET assay; settings: dose 2-10 equiv
How it was run: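 FRET probe: i-motif oligonucleotide dual-labelled with FAM donor and TAMRA acceptor, 10 µM in 30 mM BPES buffer with 1 mM EDTA, KCl, thermally annealed. Compound was added in equal volume at increasing concentrations. Emission was scanned 500–700 nm and corrected for the compound's own signal. Read-out was the I585/I518 ratio, with the titration run at pH 6.2.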

[8] = Binding affinity to 5'-biotin-d [GCGTCCACCCTCCCTGCCCCGCCGCCCCCCCITCTCCCAGC]-3' i-motif DNA (unknown origin) assessed as decrease in positive peak by CD spectroscopy; settings: dose 2-10 equiv
How it was run: (§1)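 CD spectra: oligomers at 2 μM final, in BPES pH 5.5 (i-motif) or Tris-HCl pH 7.4 (G-quadruplex). Samples were annealed (95 °C 5 min, slow cool, 4 °C overnight), then titrated with increasing compound. Spectra were recorded at 25 °C over 230–330 nm in a 1 mm cuvette, buffer-subtracted, averaged and smoothed.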

[9] = Toxicity in nude BALB/c mouse xenografted with human MCF7 cells assessed as heart weight at 2.5 to 10 mg/kg, ip administered for 34 days; type: organism-based; settings: in vivo, 816 h, dose 2.5-10 mg/kg, time 34 day
How it was run: (§2)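 Nude BALB/c females bearing subcutaneous MCF-7 xenografts were dosed ip once daily for 34 days at 2.5, 5.0 or 10 mg/kg, with saline vehicle (100 µL) as control. Body weight was recorded every 2 days. After euthanasia by cervical dislocation, heart, liver, spleen and kidney were removed and weighed.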

[10] = Toxicity in nude BALB/c mouse xenografted with human MCF7 cells assessed as reduction in body weight at 2.5 to 10 mg/kg, ip administered for 34 days; type: organism-based; settings: in vivo, 816 h, dose 2.5-10 mg/kg, time 34 day; how it was run: as §2
[11] = Toxicity in nude BALB/c mouse xenografted with human MCF7 cells assessed as spleen weight at 2.5 to 10 mg/kg, ip administered for 34 days; type: organism-based; settings: in vivo, 816 h, dose 2.5-10 mg/kg, time 34 day; how it was run: as §2
MCF7 [12] = test: Antiinvasive activity in human MCF7 cells assessed as reduction in cell migration by microscopic method; type: functional, cell-based; settings: dose […], time 24-48 hrs
How it was run: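 Scratch assay: MCF-7 seeded 300,000 cells/well, grown 24 h at 37 °C/5% CO2, then a cross-shaped scrape was made through the monolayer with a pipet tip. Cells were exposed to 5, 2.5, 1.25, 0.625, 0.3125 μM compound or DMSO control. Wounded areas were photographed by microscopy at 0, 24 and 48 h.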

MCF7 [13] = test: Induction apoptosis in human MCF7 cells assessed as early apoptotic cells at 5 uM incubated for 24 hrs by Annexin-FTTC/PI staining based flow cytometric analysis (reference value: 0.28%); type: functional
MCF7 [14] = test: Induction of cell cycle arrest in human MCF7 cells assessed as accumulation at G0/G1 phase at 0.625 to 10 uM after 48 hrs by propidium iodide staining based flow cytometric analysis (reference value: 75.7%); type: functional; settings: dose 0.625-10 µM
How it was run: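 MCF-7 cells, 2 × 10^5/well, were pre-grown 12 h, then treated with 10, 5, 2.5, 1.25, 0.625 μM compound or DMSO. Cells were fixed in 75% ethanol at −20 °C overnight. Staining was 50 μg/mL PI with RNase A, 30 min at room temperature in the dark. Flow cytometry collected 10,000 events; phase distribution was determined.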

Quadruplex DNA [15] = test: Binding affinity to 5'-FAM-GGGAGAAGGGGGGGCGGCGGGGCAGGGAGGGTGGAC-TAMRA-3' G4-quadruplex DNA (unknown origin) assessed as stabilization G4-quadruplex structure by measuring increase in I585/I518 ratio by FRET assay; type: nucleic-acid assay; settings: dose 2-10 equiv
How it was run: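 FRET probe dual-labelled FAM/TAMRA, annealed, 10 µM in 10 mM Tris-HCl pH 7.4 with 10 mM KCl; compound added in equal volume. Emission 500–700 nm recorded, corrected for compound signal in the same buffer; I585/I518 ratio compared.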

Quadruplex DNA [16] = test: Binding affinity to 5'-biotin-d [GCTGGGAGAAGGGGGGGCGGCGGGGCAGGGAGGGTGGACGC]-3' G4-quadruplex DNA (unknown origin) assessed as decrease in positive peak by CD spectroscopy; type: nucleic-acid assay; settings: dose 2-10 equiv; how it was run: as §1
[17] = Binding affinity to 5'-biotin-d [GCGTCCACCCTCCCTGCCCCGCCGCCCCCCCITCTCCCAGC]-3' i-motif DNA (unknown origin) assessed as change in melting temperature at 10 uM by CD spectroscopy
How it was run: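 Oligomer 2 µM in BPES buffer pH 5.5, heated to 95 °C for 5 min, cooled slowly and held at 4 °C overnight. Ligand 10 µM. CD ellipticity followed at 288 nm from 25–95 °C (1 mm cuvette); Tm derived, ΔTm against DNA alone.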

MCF7 [18] = test: Antitumour activity against human MCF7 cells xenografted in nude BALB/c mouse assessed as tumour volume at 10 mg/kg, ip administered for 34 days (reference value: 1530 mm3); type: functional; settings: time 34 day
MCF7 [19] = test: Antitumour activity against human MCF7 cells xenografted in nude BALB/c mouse assessed as tumour growth inhibition at 2.5 mg/kg, ip administered for 34 days relative to control; type: functional; settings: 816 h, time 34 day, read-out: TGI
MCF7 [20] = test: Cytotoxicity against human MCF7 cells assessed as reduction in cell viability after 48 hrs by MTT assay; type: functional, cell-based; settings: MCF7, 48 h
How it was run: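 MTT assay: cells seeded at 5.0 × 10³/well, grown 12 h, then exposed to graded compound concentrations for 48 h at 37 °C/5% CO2. 2.5 mg/mL MTT was added for 4 h, formazan dissolved in DMSO, and absorbance read at 570 nm. Each dose in triplicate; IC50 from percent survival versus negative control.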

Cc1ccc2c(c1)c(=O)c1cc(C(=O)NCCCN(C)CCCN3C(=O)c4cccc5c(N6CCN(C)CC6)ccc(c45)C3=O)ccc1n2-c1ccc(C(=O)NCCCN(C)CCCN2C(=O)c3cccc4c(N5CCN(C)CC5)ccc(c34)C2=O)cc1
viability at 1.25 µM (MCF7 [1]): 91.4%
Activity (MCF7 [2]): 26.1%
inhibition in vivo at 5 mg/kg (MCF7 [3]): 47.6%
Activity (MCF7 [4]): 0.43%
viability at 2.5 µM (MCF7 [5]): 71.4%
IC50 (MCF7 [6]): 2.74 µM
Activity [7]: Dose-dependent effect
Activity [8]: Dose-dependent effect
Activity [9]: Non-Toxic
Activity [10]: Non-Toxic
Activity [11]: Non-Toxic
Activity (MCF7 [12]): Dose-dependent effect
Activity (MCF7 [13]): 33.5%
Activity (MCF7 [14]): 48.1%
Activity (Quadruplex DNA [15]): Dose-dependent effect
Activity (Quadruplex DNA [16]): Dose-dependent effect
ΔTm [17]: -16.7 °C
Activity (MCF7 [18]): 640.2 mm3
inhibition in vivo at 2.5 mg/kg (MCF7 [19]): 34.9%
IC50 (MCF7 [20]): 4.69 µM
